≈ marks a conversion by molar mass, not a printed value. Calls of active or inactive are those of the source. No cut-off for these calls is given here.
Assays:
Escherichia coli [1] = experiment: Antimicrobial activity against Escherichia coli at 100 ug/disc after 24 hrs by disc diffusion method; type: functional; conditions: read-out: DIZ
Bacillus subtilis [2] = experiment: Antimicrobial activity against Bacillus subtilis at 100 ug/disc after 24 hrs by disc diffusion method; type: functional; conditions: read-out: DIZ
[3] = test system: Staphylococcus epidermidis; experiment: Antimicrobial activity against Staphylococcus epidermidis at 100 ug/disc after 24 hrs by disc diffusion method; type: functional; conditions: read-out: DIZ
Klebsiella pneumoniae [4] = experiment: Antimicrobial activity against Klebsiella pneumoniae at 100 ug/disc after 24 hrs by disc diffusion method; type: functional; conditions: read-out: DIZ
Listeria monocytogenes [5] = experiment: Antimicrobial activity against Listeria monocytogenes at 100 ug/disc after 24 hrs by disc diffusion method; type: functional; conditions: read-out: DIZ
Salmonella typhimurium [6] = experiment: Antimicrobial activity against Salmonella Typhimurium at 100 ug/disc after 24 hrs by disc diffusion method; type: functional, Salmonella enterica subsp. enterica serovar Typhimurium; conditions: Salmonella enterica, read-out: DIZ
Staphylococcus aureus [7] = experiment: Antimicrobial activity against Staphylococcus aureus at 100 ug/disc after 24 hrs by disc diffusion method; type: functional; conditions: read-out: DIZ
Staphylococcus aureus [8] = experiment: Antimicrobial activity against methicillin-resistant Staphylococcus aureus strain 1 TB3G at 100 ug/disc after 24 hrs by disc diffusion method; type: functional; conditions: read-out: DIZ
Staphylococcus aureus [9] = experiment: Antimicrobial activity against methicillin-resistant Staphylococcus aureus strain 2 TB4G at 100 ug/disc after 24 hrs by disc diffusion method; type: functional; conditions: read-out: DIZ
Staphylococcus aureus [10] = experiment: Antimicrobial activity against methicillin-resistant Staphylococcus aureus strain 4 TB5G at 100 ug/disc after 24 hrs by disc diffusion method; type: functional, organism-based
Escherichia coli [11] = experiment: Antimicrobial activity against Escherichia coli after 24 hrs by microdilution method; type: functional
Outline: (§1)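 Growth was judged by turbidity, and the MIC was taken as the minimum concentration giving the lowest growth. Amikacin served as reference.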

Bacillus subtilis [12] = experiment: Antimicrobial activity against Bacillus subtilis after 24 hrs by microdilution method; type: functional; outline: as §1
[13] = test system: Staphylococcus epidermidis; experiment: Antimicrobial activity against Staphylococcus epidermidis after 24 hrs by microdilution method; type: functional; outline: as §1
Klebsiella pneumoniae [14] = experiment: Antimicrobial activity against Klebsiella pneumoniae after 24 hrs by microdilution method; type: functional; outline: as §1
Listeria monocytogenes [15] = experiment: Antimicrobial activity against Listeria monocytogenes after 24 hrs by microdilution method; type: functional; outline: as §1
Salmonella typhimurium [16] = experiment: Antimicrobial activity against Salmonella Typhimurium after 24 hrs by microdilution method; type: functional, Salmonella enterica subsp. enterica serovar Typhimurium; conditions: Salmonella enterica; outline: as §1
Staphylococcus aureus [17] = experiment: Antimicrobial activity against Staphylococcus aureus after 24 hrs by microdilution method; type: functional; outline: as §1
Staphylococcus aureus [18] = experiment: Antimicrobial activity against methicillin-resistant Staphylococcus aureus strain 1 TB3G after 24 hrs by microdilution method; type: functional
Outline: (§2)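 Growth was judged by turbidity. The MIC was taken as the lowest concentration giving the lowest growth.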

Staphylococcus aureus [19] = experiment: Antimicrobial activity against methicillin-resistant Staphylococcus aureus strain 2 TB4G after 24 hrs by microdilution method; type: functional; outline: as §2
Staphylococcus aureus [20] = experiment: Antimicrobial activity against methicillin-resistant Staphylococcus aureus strain 4 TB5G after 24 hrs by microdilution method; type: functional; outline: as §2

For `NCC[C@H](O)C(=O)N[C@@H]1C[C@H](N)[C@@H](O[C@H]2O[C@H](CN)[C@@H](O)[C@H](O)[C@H]2O)[C@H](O)[C@H]1O[C@H]1O[C@H](CO)[C@@H](O)[C@H](N)[C@H]1O` [AMIKACIN], the zone of inhibition at 100 µg/disc (Escherichia coli [1]) was 22 mm, the zone of inhibition at 100 µg/disc (Bacillus subtilis [2]) was 21 mm and the zone of inhibition at 100 µg/disc [3] was 22 mm. The zone of inhibition at 100 µg/disc (Klebsiella pneumoniae [4]) was 21 mm, the zone of inhibition at 100 µg/disc (Listeria monocytogenes [5]) was 20 mm and the zone of inhibition at 100 µg/disc (Salmonella typhimurium [6]) was 19 mm. It also gave a zone of inhibition at 100 µg/disc (Staphylococcus aureus [7]) of 20 mm, a zone of inhibition at 100 µg/disc (Staphylococcus aureus [8]) of 17 mm and a zone of inhibition at 100 µg/disc (Staphylococcus aureus [9]) of 19 mm. For the same compound, the “diameter of the inhibition zone (DIZ)” value (Staphylococcus aureus [10]) was “inactive”, the MIC (Escherichia coli [11]) was 6 µg/mL (≈ 10.2 µM) and the MIC (Bacillus subtilis [12]) was 6 µg/mL (≈ 10.2 µM). For the same compound, the MIC [13] was 12 µg/mL (≈ 20.5 µM), the MIC (Klebsiella pneumoniae [14]) was 6 µg/mL (≈ 10.2 µM) and the MIC (Listeria monocytogenes [15]) was 6 µg/mL (≈ 10.2 µM). The MIC (Salmonella typhimurium [16]) was 12 µg/mL (≈ 20.5 µM), the MIC (Staphylococcus aureus [17]) was 50 µg/mL (≈ 85.4 µM) and the MIC (Staphylococcus aureus [18]) was over 100 µg/mL. For the same compound, the MIC (Staphylococcus aureus [19]) was over 100 µg/mL and the MIC (Staphylococcus aureus [20]) was over 100 µg/mL.

— ChEMBL document CHEMBL1770123, “SPF32629A and SPF32629B: enantioselective synthesis, determination of absolute configuration, cytotoxicity and antibacterial evaluation” (Eur J Med Chem, 2011)
